# Compound activity deposited in PubChem by several laboratories.
# PolyA inhibitor = yeast polyadenylation inhibition; S. cerevisiae SKY197-pL101 polyadenylation reporter, beta-gal luminescence; efflux-impaired pdr1/pdr3 knockout yeast; score 100 = 6 SD above DMSO; activity score, % at 12 µM; 0.02% of 300,000 active;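 active = lowest replicate activity score at least 50, where 100 means six control SD above control mean; inconclusive = lowest score under 50 but half or more replicates reach 50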;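 note: yeast exposed to compound for 9 h at 30 °C; higher score means more reporter readthrough which indicates perturbed polyadenylation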
# DSG3 Ab inh = human desmoglein-3 autoantibody binding inhibition; P32926; DSG3-coupled beads, scFv-anti-DSG3-GFP binding, flow cytometry; hits give low values; binding (percent of control), % at 10 µM; 0.48% of 310,000 active;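 active = binding more than 3 SD below its plate's average and above zero; inconclusive = below that plate limit but binding exactly zero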;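 note: hits lower antibody fragment binding to DSG3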
# NALP3 yeast inh = blocks the NALP3 inflammasome reconstituted in yeast; Yeast reconstituted NLRP3/ASC/caspase-1, beta-gal luminescence, 24 h; inhibition, % at 10 µM; 0.39% of 330,000 active;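 active = inhibition of 50% or more; inactive = inhibition below 50%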;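 note: plate controls were induced DMSO wells for no effect and uninduced yeast grown without galactose for full effect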
# Arr AP2 block = inhibitors of human beta-arrestin and AP2 interaction; inhibition, % at 10 µM; 0.31% of 340,000 active; FITC-arrestin peptide / GST-AP2 beads, flow cytometry; AP2 beta2 appendage carries R879A mutation;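 active = inhibition above a set limit, near 3 SD of compounds lacking own fluorescence, cut at about 54% in these data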;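 note: plate controls were DMSO wells for no effect and 5 µM unlabelled arrestin peptide for full effect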
#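 System: GST-AP2 R879A glutathione beads. Medium: PBS with 0.05% Tween 20 and 0.1% BSA. Also added: FITC-arrestin peptide, 50 nM. Incubation: 12 min plus 1 h, RT. Measured by: high-throughput flow cytometry of beads, ex 488, em 535 nm. Evaluation: percent drop in bead-associated FITC signal.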
# NALP1 yeast inh = NALP1 inhibition; S. cerevisiae NALP1/ASC/caspase-1 growth, X-gal OD620, 72 h; inhibition, % at 10 µM; 0.61% of 280,000 active; AID 2071; in the data active = inhibition mostly above about 24%, no sharp cut-off; inactive = mostly below about 32%
# ALR inh = human ALR oxidase inhibition via reduced H2O2 | 3.8% of 290,000 active | inhibition, % (test concentration not listed) | purified ALR, DTT oxidation, H2O2 HRP-luminol luminescence | AID 485317;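 active = mean replicate inhibition above about 79%, with every replicate also reaching it, limit read from the data; inconclusive = only one of the two criteria met; inactive = mean below limit and not every replicate reaching it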
# Target sequence (P55789 whole entry, looked up): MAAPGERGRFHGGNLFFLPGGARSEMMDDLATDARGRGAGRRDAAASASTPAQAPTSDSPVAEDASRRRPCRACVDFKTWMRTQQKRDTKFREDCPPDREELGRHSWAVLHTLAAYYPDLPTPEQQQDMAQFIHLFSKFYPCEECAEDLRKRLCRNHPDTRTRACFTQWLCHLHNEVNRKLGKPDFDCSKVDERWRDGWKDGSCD
# Starred values were filed as active, the others as inactive; ? = inconclusive; nt = no result shown. An excerpt weighted towards active compounds, which were near 4.6% of everything screened.
SMILES,PolyA inhibitor,DSG3 Ab inh,NALP3 yeast inh,Arr AP2 block,NALP1 yeast inh,ALR inh
CC(C#N)CCC#N (stereo not given),nt,103,-5,8,nt,-12
Cc1[nH]c2ccc(O)cc2c1CCN,nt,106,25,7,nt,96*
CCOC(=O)C1(CCc2ccccc2)CCN(Cc2csc(C(C)=O)c2)CC1,-3,102,35,11,27*,-2
COc1cc(/C=C2\C(=O)NC(=O)N(c3ccccc3)C2=O)cc(OC)c1O,2,104,-13,-8,10,91*
C[C@H](N)CN1CCc2ccc(Br)cc21,9,119,14,-6,nt,99*
Cc1cc(C(=O)OCC(=O)Nc2ccc(F)cc2)c(C)n1C1CC1,nt,?,26,14,nt,-8
COc1cccc(C2CC3C(=O)C=CC2N3Cc2ccccc2)c1 (stereo not given),2,103,26,28,69*,-104
CC(Cc1ccccc1Sc1ccc(O)cc1)N(C)C (stereo not given),0,109,13,1,15,99*
C/C(=N\NC(=O)c1ccccc1)c1c(O)n(C2CCCCC2)c(=O)[nH]c1=O,-5,?,5,2,-12,93*
COc1ccc(NC(=O)N2C[C@@H]3C[C@@H](C2)c2cccc(=O)n2C3)cc1,?,nt,-3,3,17,-6
COc1ccc2c(c1O)-c1c(OC)c(OC)cc3c1[C@H](C2)N(C)CC3,nt,108,3,-4,nt,-20
Cc1ccccc1-[n+]1c(-c2ccccc2)cc(-c2ccccc2)cc1-c1ccccc1,0,108,-2,2,nt,-10
COc1cc(C(=O)OC2C[C@H]3CC[C@@H](C2)N3)ccc1O (stereo not given in full),4,?,10,4,5,84*
C#C[C@]1(O)CC[C@H]2[C@@H]3CCC4=Cc5nc6nc7ccccc7n6cc5C[C@]4(C)[C@H]3CC[C@@]21C,nt,63*,20,6,nt,-6
CCCCCCCCn1sccc1=O,nt,87*,8,nt,nt,23
O=C1NC(=O)C2(Cc3ccccc3N3CCCC32)C(=O)N1c1ccccc1 (stereo not given),-10,102,7,-10,-4,-7
CC(C)(C)N1C(=O)NC(=O)/C(=C\c2ccc3c(c2)CCN3CCCCl)C1=O,-5,130,26,33,nt,90*
Cc1ccc(OC(=O)N(C)C[C@H]2OCc3cnnn3CCCC(=O)N([C@H](C)CO)C[C@@H]2C)cc1,nt,103,nt,nt,nt,nt
N#Cc1c(/N=C/c2c(O)n(Cc3ccco3)c(=O)[nH]c2=O)sc2c1CCCC2,-8,107,10,36,10,82*
C[C@]12CC[C@@H](O)CC1=CCC1C2CC[C@@]2(C)C1C[C@@H](F)[C@H]2O (stereo not given in full),nt,116,nt,1,nt,nt
Cc1ccc(N2C(=O)NC(=O)/C(=C\c3cc(C)n(-c4ccc(C(=O)O)cc4)c3C)C2=O)cc1,-27,96,25,21,16,97*
Cc1[nH]c2ccc(OCc3ccccc3)cc2c1CCN,7,133,16,-9,6,12
O=C(O)C1Cc2ccccc2N2CCCC12 (stereo not given),1,69,17,17,3,92*
O=C1NC(=S)N(C2CC2)C(=O)/C1=C/c1ccc2c(c1)CCN2CCCCl,6,115,nt,-4,25,98*
Nc1ccc(S(=O)(=O)N2CCCCC2c2cccnc2)cc1 (stereo not given),2,109,10,17,-7,90*
SMILES,PolyA inhibitor,DSG3 Ab inh,NALP3 yeast inh,Arr AP2 block,NALP1 yeast inh,ALR inh
Cc1cc(/C=C2/C(=O)NC(=O)N(c3ccccc3)C2=O)c(C)n1-c1ccc(F)cc1,-7,107,0,6,nt,8
O=C1NC(=S)N(c2ccc(F)cc2)C(=O)/C1=C\c1ccoc1,nt,85,nt,-12,5,nt
O=Cc1c(C(=O)O)n(Cc2ccccc2F)c2ccccc12,6,99,11,8,12,-1
C=CCC1(CCCCC)C(=O)NC(=S)NC1=O,nt,101,nt,-11,nt,nt
O=C1NC(=O)N(Cc2ccc(F)cc2)C(=O)/C1=C/c1cccs1,17,107,26,1,12,?
C/C(=C\c1ccc(N(C)C)cc1)[N+](=O)[O-],12,101,26,8,15,nt
COc1cc2cc(C(=O)N3CC(COS(C)(=O)=O)c4ccc(O)cc43)[nH]c2c(OC)c1OC (stereo not given),nt,107,nt,7,nt,nt
Cc1ccc(N2C(=O)NC(=O)/C(=C\C=C\c3ccco3)C2=O)cc1C,7,95,nt,27,21,96*
CN(C)P(=O)(N(C)C)N1CC1,nt,115,nt,-12,nt,nt
CCN1C(=O)/C(=C/c2ccc3c(c2)CCN3CCCCl)C(=O)NC1=S,0,119,nt,3,26,98*
Cc1ccc(-n2c(O)c(/C=N/Nc3ccccc3)c(=O)[nH]c2=O)cc1C,-26,nt,21,nt,-5,99*
COC(=O)C1=C(c2cccc(C#N)c2)C[C@@H]2CC[C@H]1N2C(=O)NC(C)C,nt,97,15,4,nt,1
CN(C)S(=O)(=O)c1cc(NC(=O)C[N+]23CCN(CC2)CC3)ccc1Cl,-10,103,17,6,12,2
O=C(CCCc1ccc(N(CCCl)CCCl)cc1)NCc1ccccc1,nt,109,nt,nt,nt,nt
NC(=O)c1ccc(N=Cc2c(O)n(Cc3ccco3)c(=O)[nH]c2=O)cc1,-15,79*,-6,-16,nt,nt
CN(C)CC(C(=O)Cc1ccccc1)c1ccccc1 (stereo not given),nt,93,nt,-9,nt,nt
CCCCn1c(O)c(/C=N/NC(=O)c2ccncc2)c(=O)[nH]c1=S,-17,97,21,39,-10,99*
C=CCN1C(=O)c2ccccc2Sc2ccc(C(=O)N3CCC4(CC3)OCCO4)cc21,3,95,6,15,-14,4
CN(C)c1ccc(/C=C/[N+](=O)[O-])cc1,-13,142,11,9,80*,98*
Clc1ccccc1CNC1CN2CCC1CC2 (stereo not given),5,95,-9,-2,9,13
CCC(=O)OC1CCC2C3CCC4CC(=O)C=CC4(C)C3CCC12C (stereo not given),nt,93,nt,-2,nt,nt
c1ccc2c(c1)Sc1ccccc1N2CC1CN2CCC1CC2 (stereo not given),5,104,17,9,24,98*
CC(=O)OC1CCC2(C)C(CCC3C4CC(N5CC5)C(C(C)=O)C4(C)CC(=O)C32)C1 (stereo not given),nt,nt,nt,8,nt,nt
